Results as given in article PMC3530405 (Journal of immunology (Baltimore, Md. : 1950), 2012).
Entries after “also recorded” stand apart in the source; their conditions may differ.

Assays:
Assay type in all cases: biochemical
ERAP2^K [1] = biological target: T1, ERAP2^K (Homo sapiens, UniProt Q6P179); assay: Peptide trimming by ERAP2^K; conditions: for trimming rate relative to ERAP1: ERAP2^K compared to ERAP1
Procedure, shortened: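 20 μM peptide was incubated with 100 to 4,000ng (7.3 to 293.6nM) ERAP1 or recombinant ERAP2 at 37°C for 15 min to 1 hour in 50mM HEPES pH 7.0, 100mM NaCl. Reactions were stopped with 0.1% TFA, centrifuged, and run on C18 RP-HPLC (5–50% acetonitrile, A220). Initial rates were taken under <30% completion, and enzymes were compared in parallel. Products were identified by peptide controls and MS; epitope destruction was measured from accumulated smaller peptides.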

ERAP2^N [2] = biological target: T2, ERAP2^N (Homo sapiens, UniProt Q6P179, K392N); assay: Trimming of […] by ERAP2 alleles; conditions: ERAP2^N vs ERAP2^K; MS (LTQ Orbitrap), <30% completion
ERAP2^N [3] = biological target: T2, ERAP2^N; assay: Peptide trimming by ERAP2^N; conditions: 20 μM precursor; for trimming rates, comparison of alleles: ERAP2^N vs ERAP2^K, 37°C, pH 7.0
ERAP2^N [4] = biological target: T2, ERAP2^N; assay: Inhibition of R-AMC hydrolysis by ERAP2^N; conditions: ERAP2^N vs ERAP2^K, Ki values only in Figure 7B
Procedure, shortened: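 His-tagged recombinant human ERAP2 (N392 or K392 form), baculovirus-expressed in Hi5 insect cells, Ni-NTA purified and thawed once before use. R-AMC hydrolysis was tracked against rising inhibitor concentrations by fluorescence (ex 380 nm, em 460 nm) over 5 min, with the slope taken as the rate.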

ERAP2^N [5] = biological target: T2, ERAP2^N; assay: R-AMC hydrolysis / Michaelis-Menten analysis by ERAP2^N
ERAP2^K [6] = biological target: T1, ERAP2^K; assay: R-AMC hydrolysis / Michaelis-Menten analysis by ERAP2^K
[7] = precursor carrying N-terminal leucine
[8] = ERAP2^K, Michaelis-Menten analysis

T2 sequence (Q6P179 whole entry K392N): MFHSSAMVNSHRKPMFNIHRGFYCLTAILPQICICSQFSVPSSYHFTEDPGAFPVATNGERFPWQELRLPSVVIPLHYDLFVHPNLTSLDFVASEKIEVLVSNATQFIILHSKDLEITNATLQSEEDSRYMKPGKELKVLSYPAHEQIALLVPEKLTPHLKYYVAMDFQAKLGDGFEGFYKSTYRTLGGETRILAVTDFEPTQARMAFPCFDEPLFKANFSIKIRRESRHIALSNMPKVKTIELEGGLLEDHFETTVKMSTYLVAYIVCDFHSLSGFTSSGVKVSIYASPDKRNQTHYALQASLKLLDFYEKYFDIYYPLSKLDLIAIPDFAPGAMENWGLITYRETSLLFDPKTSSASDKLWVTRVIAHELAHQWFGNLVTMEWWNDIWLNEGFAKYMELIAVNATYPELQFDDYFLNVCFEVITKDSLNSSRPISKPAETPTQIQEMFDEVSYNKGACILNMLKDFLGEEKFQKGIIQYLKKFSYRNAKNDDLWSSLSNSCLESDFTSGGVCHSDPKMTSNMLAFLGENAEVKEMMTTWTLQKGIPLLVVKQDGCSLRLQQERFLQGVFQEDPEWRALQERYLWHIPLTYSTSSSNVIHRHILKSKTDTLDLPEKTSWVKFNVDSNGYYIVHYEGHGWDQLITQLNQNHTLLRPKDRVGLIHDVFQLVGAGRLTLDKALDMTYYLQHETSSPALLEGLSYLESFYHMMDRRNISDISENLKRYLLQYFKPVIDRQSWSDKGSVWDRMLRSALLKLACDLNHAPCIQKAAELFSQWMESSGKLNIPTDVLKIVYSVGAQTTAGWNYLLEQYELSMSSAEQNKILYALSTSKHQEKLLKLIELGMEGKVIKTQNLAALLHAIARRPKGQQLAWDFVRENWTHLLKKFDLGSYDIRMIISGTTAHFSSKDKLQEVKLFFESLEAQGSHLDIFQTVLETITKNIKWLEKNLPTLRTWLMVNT
T1 sequence (Q6P179 whole entry): as the sequence (Q6P179 whole entry K392N) above, with N392K counted along it

## LSRHHAFSFR
ERAP2^K [1]; [7]
  trimming rate relative to ERAP1: much less efficient

## ASRHHAFSFR
ERAP2^N [2]
  epitope generation rate, fold faster: about 2 fold

## RSRYWAIRTR
ERAP2^N [3]
  trimming rates, comparison of alleles: almost identical rates by both ERAP2 alleles; also recorded: essentially identical for both alleles

## Amastatin
ERAP2^N [4]
  inhibition of the two ERAP2 alleles: nearly identical

## SRHHAFSFR
ERAP2^K [1]; ERAP1, ERAP2^N and ERAP2^K, precursor carrying N-terminal leucine
  all three enzymes: epitope generation vs destruction: generated the epitope faster than they destroyed it
ERAP2^K [1]; [7]
  trimming rate relative to ERAP1: negligible compared to that of ERAP1

## WLRRYLENGK
ERAP2^N [3]; ERAP2^N versus ERAP2^K
  trimming rate difference between alleles: 165 fold

## Cc1cc(=O)oc2cc(NC(=O)[C@@H](N)CCCN=C(N)N)ccc12 [R-AMC, L-Arginyl-7-amido-4-methyl coumarin]
ERAP2^N [5]; Michaelis-Menten analysis
  Km: 30 ± 9 µM
  kcat: 104±9 ×10^−3 sec^−1
ERAP2^N [5]; fluorescence ex 380 nm, em 460 nm, 5 min
  rate of hydrolysis: 78±1 mmol product/mol enzyme sec^−1
ERAP2^K [6]; ERAP2^K vs ERAP2^N
  lowering of kcat constant: about 18 fold
ERAP2^K [6]; [8]
  Km: 17 ± 5 µM
  kcat: 5.8±0.4 ×10^−3 sec^−1
ERAP2^K [6]; ERAP2^K, fluorescence ex 380 nm, em 460 nm, 5 min
  rate of hydrolysis: 4.8±3 mmol/mol sec^−1
ERAP2^K [6]; ERAP2^N vs ERAP2^K
  change of substrate affinity between polymorphic states: less than 2 fold

## LSRYWAIRTR
ERAP2^K [1]; ERAP2^K, RP-HPLC, 20 μM peptide, 37°C, pH 7.0
  epitope generation from precursor: essentially failing to produce detectable amounts of mature epitope; also recorded: absence of a visible epitope peak produced by ERAP2^K
ERAP2^N [3]
  trimming rates, comparison of alleles: drastically different
